Calls of active or inactive are those of the source. The rule behind the calls is not given here.
Legend:
[1] = molecular target: Proto-oncogene tyrosine-protein kinase receptor Ret (Homo sapiens) (UniProt P07949); assay: Inhibition of RET (unknown origin) at 100 nM in the presence of ATP by Kinome scan method relative to control
[2] = molecular target: Mitogen-activated protein kinase 9 (Homo sapiens) (UniProt P45984); assay: Inhibition of MAPK9 (unknown origin) at 1000 nM in the presence of ATP by Kinome scan method relative to control
Chain of Mitogen-activated protein kinase 9 (Homo sapiens) (P45984 whole entry, looked up): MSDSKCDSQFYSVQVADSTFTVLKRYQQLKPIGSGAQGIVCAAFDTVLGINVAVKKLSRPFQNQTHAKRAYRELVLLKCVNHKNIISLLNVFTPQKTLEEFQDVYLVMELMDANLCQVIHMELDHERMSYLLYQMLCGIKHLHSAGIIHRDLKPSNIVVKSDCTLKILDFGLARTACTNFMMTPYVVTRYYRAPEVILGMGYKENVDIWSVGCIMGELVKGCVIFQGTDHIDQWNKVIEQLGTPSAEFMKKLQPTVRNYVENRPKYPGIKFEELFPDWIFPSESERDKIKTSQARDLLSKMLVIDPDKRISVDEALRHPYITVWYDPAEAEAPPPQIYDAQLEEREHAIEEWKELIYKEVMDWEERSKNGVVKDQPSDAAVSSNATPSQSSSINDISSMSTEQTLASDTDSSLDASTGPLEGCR

[3] = molecular target: Focal adhesion kinase 1 (Homo sapiens) (UniProt Q05397); assay: Inhibition of PTK2 (unknown origin) at 100 nM in the presence of ATP by Kinome scan method relative to control
Chain of Focal adhesion kinase 1 (Homo sapiens) (Q05397 2-1052 limits assumed): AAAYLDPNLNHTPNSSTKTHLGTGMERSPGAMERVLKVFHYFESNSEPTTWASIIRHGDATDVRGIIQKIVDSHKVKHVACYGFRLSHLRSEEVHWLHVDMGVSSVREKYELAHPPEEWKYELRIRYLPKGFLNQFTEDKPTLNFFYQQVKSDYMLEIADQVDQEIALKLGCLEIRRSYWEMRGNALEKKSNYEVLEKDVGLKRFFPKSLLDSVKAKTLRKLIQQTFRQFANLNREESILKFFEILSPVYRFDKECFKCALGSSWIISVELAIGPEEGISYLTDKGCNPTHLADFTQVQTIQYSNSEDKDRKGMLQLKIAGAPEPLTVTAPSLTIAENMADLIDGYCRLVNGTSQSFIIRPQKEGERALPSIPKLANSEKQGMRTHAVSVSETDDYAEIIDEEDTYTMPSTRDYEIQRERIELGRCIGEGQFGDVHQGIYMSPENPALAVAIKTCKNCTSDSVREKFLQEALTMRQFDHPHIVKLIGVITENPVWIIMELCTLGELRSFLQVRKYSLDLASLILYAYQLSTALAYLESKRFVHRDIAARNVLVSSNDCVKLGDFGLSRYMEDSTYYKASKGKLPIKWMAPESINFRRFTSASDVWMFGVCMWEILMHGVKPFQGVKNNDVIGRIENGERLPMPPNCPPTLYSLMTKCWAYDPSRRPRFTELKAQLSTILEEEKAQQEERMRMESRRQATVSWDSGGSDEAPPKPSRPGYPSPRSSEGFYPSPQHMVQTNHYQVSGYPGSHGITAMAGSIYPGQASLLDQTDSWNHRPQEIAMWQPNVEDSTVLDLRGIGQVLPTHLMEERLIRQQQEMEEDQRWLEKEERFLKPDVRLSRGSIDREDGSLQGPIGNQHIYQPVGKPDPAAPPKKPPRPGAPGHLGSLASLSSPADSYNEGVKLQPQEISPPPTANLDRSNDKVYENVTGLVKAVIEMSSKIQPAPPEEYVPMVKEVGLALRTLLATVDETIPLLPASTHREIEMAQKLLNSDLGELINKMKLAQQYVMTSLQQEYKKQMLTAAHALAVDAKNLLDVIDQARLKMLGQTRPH

[4] = molecular target: Ephrin type-A receptor 1 (Homo sapiens) (UniProt P21709); assay: Inhibition of EPHA1 (unknown origin) at 1000 nM in the presence of ATP by Kinome scan method relative to control
[5] = molecular target: Calcium/calmodulin-dependent protein kinase type 1 (Homo sapiens) (UniProt Q14012); assay: Inhibition of CAMK1 (unknown origin) at 100 nM in the presence of ATP by Kinome scan method relative to control
Chain of Calcium/calmodulin-dependent protein kinase type 1 (Homo sapiens) (Q14012 whole entry, looked up): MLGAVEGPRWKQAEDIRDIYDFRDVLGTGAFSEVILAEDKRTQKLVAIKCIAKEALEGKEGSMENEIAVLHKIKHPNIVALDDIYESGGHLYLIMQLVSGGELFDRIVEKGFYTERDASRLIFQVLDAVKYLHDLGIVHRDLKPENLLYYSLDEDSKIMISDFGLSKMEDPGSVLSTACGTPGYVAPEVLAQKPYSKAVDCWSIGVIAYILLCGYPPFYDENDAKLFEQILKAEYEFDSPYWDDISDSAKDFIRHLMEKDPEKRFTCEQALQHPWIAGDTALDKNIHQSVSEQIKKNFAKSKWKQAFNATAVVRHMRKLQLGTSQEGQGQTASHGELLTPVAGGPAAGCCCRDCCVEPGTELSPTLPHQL

[6] = molecular target: Dual specificity protein kinase CLK1 (Homo sapiens) (UniProt P49759); assay: Inhibition of CLK (unknown origin) in human HCT-116 cells assessed as decrease in SRSF4 phosphorylation level at 0.5 to 1.0 uM incubated for 6 hrs by immunoblot analysis; type: cell-based; settings: dose 0.5-1 µM
Chain of Dual specificity protein kinase CLK1 (Homo sapiens) (P49759 whole entry, looked up, canonical isoform): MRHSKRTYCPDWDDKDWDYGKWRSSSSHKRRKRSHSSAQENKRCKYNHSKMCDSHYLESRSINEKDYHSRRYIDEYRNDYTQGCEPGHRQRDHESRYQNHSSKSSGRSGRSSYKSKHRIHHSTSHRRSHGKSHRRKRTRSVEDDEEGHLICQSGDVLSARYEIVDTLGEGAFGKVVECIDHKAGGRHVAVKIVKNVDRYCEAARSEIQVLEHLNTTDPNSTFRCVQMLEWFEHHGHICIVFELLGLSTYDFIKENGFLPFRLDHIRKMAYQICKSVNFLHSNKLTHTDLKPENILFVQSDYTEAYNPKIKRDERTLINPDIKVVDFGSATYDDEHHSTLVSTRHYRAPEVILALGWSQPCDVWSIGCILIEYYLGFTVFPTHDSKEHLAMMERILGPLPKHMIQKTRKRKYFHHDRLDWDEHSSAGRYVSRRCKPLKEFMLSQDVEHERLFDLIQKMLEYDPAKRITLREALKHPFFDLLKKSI

[7] = molecular target: Rho-associated protein kinase 1 (Homo sapiens) (UniProt Q13464); assay: Inhibition of ROCK1 (unknown origin) at 1000 nM in the presence of ATP by Kinome scan method relative to control
[8] = molecular target: Dual specificity protein kinase CLK2 (Homo sapiens, UniProt P49760); assay: Inhibition of N-terminal FLAG-tagged CLK2 in human HCT-116 cells assessed as increase in CLK2 protein level at 0.5 to 0.1 uM incubated for 6 hrs by immunoblot analysis; type: cell-based; settings: dose 0.5-0.1 µM
[9] = molecular target: CDK7/Cyclin H/MNAT1 (Homo sapiens) (UniProt P51946+P50613+P51948); assay: Inhibition of CDK7/cyclin H/MNAT1 (unknown origin) at 1000 nM in the presence of ATP by Kinome scan method relative to control; type: protein-complex assay
[10] = molecular target: Serine/threonine-protein kinase mTOR (Homo sapiens) (UniProt P42345); assay: Inhibition of FRAP1 (unknown origin) at 1000 nM in the presence of ATP by Kinome scan method relative to control
[11] = molecular target: Dual specificity mitogen-activated protein kinase kinase 2 (Homo sapiens) (UniProt P36507); assay: Inhibition of MAP2K2 (unknown origin) at 100 nM in the presence of ATP by Kinome scan method relative to control
[12] = system: HCT-116; assay: Induction of cell cycle arrest in human HCT-116 cells assessed as sub G0/G1 phase at 0.5 uM incubated for 24 hrs by flow cytometry analysis (Rvb=2.5%); type: functional
[13] = system: HCT-116; assay: Induction of cell cycle arrest in human HCT-116 cells assessed as G0/G1 phase at 1 uM incubated for 6 hrs by flow cytometry analysis (Rvb=35.0%); type: functional
[14] = molecular target: Dual specificity protein kinase CLK1 (Homo sapiens) (UniProt P49759); assay: Inhibition of CLK (unknown origin) in human HCT-116 cells assessed as induction in alternative splicing effect in RBM25-PSEN1 level incubated for 6 hrs by RT-PCR analysis; type: cell-based; settings: dose 0.2-5 µM
In short: (§1)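 Cells exposed to graded T3 concentrations for 6 h (chosen to avoid cytotoxicity), with a DMSO vehicle control. Total RNA was reverse-transcribed with oligo-dT primers. Targeted splice or conjoined-gene products were quantified by real-time qPCR or by targeted next-generation sequencing. Conjoined-gene isoform expression was normalized to a sequenced housekeeping gene.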

[15] = molecular target: Mitogen-activated protein kinase 11 (Homo sapiens) (UniProt Q15759); assay: Inhibition of MAPK11 (unknown origin) at 100 nM in the presence of ATP by Kinome scan method relative to control
Chain of Mitogen-activated protein kinase 11 (Homo sapiens) (Q15759 whole entry): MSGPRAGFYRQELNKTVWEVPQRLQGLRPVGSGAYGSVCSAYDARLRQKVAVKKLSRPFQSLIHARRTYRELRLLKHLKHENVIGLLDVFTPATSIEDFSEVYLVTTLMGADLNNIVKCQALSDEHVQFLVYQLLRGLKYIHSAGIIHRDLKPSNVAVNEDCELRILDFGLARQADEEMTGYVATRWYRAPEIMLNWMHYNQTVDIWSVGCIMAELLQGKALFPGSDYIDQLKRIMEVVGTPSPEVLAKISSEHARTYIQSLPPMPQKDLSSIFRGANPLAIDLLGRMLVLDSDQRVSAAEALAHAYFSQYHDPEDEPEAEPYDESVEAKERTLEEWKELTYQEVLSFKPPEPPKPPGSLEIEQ

[16] = molecular target: Serine/threonine-protein kinase Chk1 (Homo sapiens) (UniProt O14757); assay: Inhibition of CHEK1 (unknown origin) at 1000 nM in the presence of ATP by Kinome scan method relative to control
Chain of Serine/threonine-protein kinase Chk1 (Homo sapiens) (O14757 whole entry): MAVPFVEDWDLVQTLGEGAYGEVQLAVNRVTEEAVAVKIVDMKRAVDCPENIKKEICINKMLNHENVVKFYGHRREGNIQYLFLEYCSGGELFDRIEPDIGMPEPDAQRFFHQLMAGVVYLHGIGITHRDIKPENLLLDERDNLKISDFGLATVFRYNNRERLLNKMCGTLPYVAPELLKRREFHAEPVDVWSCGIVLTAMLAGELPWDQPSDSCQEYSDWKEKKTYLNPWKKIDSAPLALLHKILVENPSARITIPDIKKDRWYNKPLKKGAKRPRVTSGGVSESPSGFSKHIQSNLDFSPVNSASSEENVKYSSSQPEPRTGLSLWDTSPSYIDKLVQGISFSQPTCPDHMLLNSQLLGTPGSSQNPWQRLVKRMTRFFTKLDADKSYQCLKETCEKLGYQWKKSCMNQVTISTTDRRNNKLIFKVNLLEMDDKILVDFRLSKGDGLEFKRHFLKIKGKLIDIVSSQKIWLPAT

[17] = system: HCT-116; assay: Induction of cell cycle arrest in human HCT-116 cells assessed as G2/M phase at 10 uM incubated for 24 hrs by flow cytometry analysis (Rvb=17.9%); type: functional
[18] = system: HCT-116; assay: Induction of apoptosis in human HCT-116 cells assessed as late apoptosis at 10 uM incubated for > 6 hrs by annexin V/PI staining based analysis (Rvb=6.12%); type: functional
[19] = molecular target: Ephrin type-B receptor 1 (Homo sapiens) (UniProt P54762); assay: Inhibition of EPHB1 (unknown origin) at 1000 nM in the presence of ATP by Kinome scan method relative to control
[20] = molecular target: Cyclin-dependent kinase 1/cyclin B1 (Homo sapiens) (UniProt P06493+P14635); assay: Inhibition of CDK1/cyclin B (unknown origin) at 100 nM in the presence of ATP by Kinome scan method relative to control; type: protein-complex assay
[21] = molecular target: Tyrosine-protein kinase JAK2 (Homo sapiens) (UniProt O60674); assay: Inhibition of JAK2 (unknown origin) at 1000 nM in the presence of ATP by Kinome scan method relative to control
[22] = molecular target: SRSF protein kinase 2 (Homo sapiens) (UniProt P78362); assay: Inhibition of SRPK2 (unknown origin) at 1110 nM in the presence of ATP by Kinome scan method relative to control; settings: time > 6.0 hrs
[23] = molecular target: Dual specificity protein kinase CLK1 (Homo sapiens) (UniProt P49759); assay: Inhibition of CLK (unknown origin) in human HCT-116 cells assessed as induction in alternative splicing effect in CDC6-RARA level incubated for 6 hrs by RT-PCR analysis; type: cell-based; settings: dose 0.2-5 µM; in short: as §1
[24] = molecular target: Ephrin type-A receptor 5 (Homo sapiens) (UniProt P54756); assay: Inhibition of EPHA5 (unknown origin) at 1000 nM in the presence of ATP by Kinome scan method relative to control
Chain of Ephrin type-A receptor 5 (Homo sapiens) (P54756 whole entry): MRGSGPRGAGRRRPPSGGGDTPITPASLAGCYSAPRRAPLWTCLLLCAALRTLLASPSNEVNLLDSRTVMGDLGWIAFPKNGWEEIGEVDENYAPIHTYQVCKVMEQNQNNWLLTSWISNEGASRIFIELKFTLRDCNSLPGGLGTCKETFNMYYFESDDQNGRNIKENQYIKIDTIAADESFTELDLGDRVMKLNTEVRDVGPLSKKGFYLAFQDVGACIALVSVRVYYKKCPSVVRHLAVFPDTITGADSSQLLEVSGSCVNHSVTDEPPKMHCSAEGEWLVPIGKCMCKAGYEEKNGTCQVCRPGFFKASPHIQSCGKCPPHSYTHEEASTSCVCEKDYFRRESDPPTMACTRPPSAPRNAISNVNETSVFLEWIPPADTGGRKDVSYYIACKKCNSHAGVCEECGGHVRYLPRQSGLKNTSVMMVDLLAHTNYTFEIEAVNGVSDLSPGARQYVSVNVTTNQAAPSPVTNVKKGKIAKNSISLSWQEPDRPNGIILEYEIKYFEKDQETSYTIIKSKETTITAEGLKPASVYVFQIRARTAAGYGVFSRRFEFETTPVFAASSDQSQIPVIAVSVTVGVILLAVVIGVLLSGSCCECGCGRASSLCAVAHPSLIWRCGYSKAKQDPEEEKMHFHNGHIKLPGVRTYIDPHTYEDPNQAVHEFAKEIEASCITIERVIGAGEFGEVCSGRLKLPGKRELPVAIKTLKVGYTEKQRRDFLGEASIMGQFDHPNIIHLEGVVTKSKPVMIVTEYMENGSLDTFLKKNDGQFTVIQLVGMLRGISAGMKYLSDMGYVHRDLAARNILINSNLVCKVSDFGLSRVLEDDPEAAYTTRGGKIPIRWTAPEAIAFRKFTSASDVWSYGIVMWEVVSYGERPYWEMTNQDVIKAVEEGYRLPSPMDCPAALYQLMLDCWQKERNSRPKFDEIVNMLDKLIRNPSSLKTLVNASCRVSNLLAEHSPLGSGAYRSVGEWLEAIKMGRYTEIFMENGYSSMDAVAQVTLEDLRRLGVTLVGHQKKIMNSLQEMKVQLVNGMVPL

[25] = molecular target: Dual specificity protein kinase CLK3 (Homo sapiens) (UniProt P49761); assay: Inhibition of CLK3 (unknown origin) at 123 nM in the presence of ATP by Kinome scan method relative to control; settings: time > 6.0 hrs
Chain of Dual specificity protein kinase CLK3 (Homo sapiens) (P49761 whole entry, looked up): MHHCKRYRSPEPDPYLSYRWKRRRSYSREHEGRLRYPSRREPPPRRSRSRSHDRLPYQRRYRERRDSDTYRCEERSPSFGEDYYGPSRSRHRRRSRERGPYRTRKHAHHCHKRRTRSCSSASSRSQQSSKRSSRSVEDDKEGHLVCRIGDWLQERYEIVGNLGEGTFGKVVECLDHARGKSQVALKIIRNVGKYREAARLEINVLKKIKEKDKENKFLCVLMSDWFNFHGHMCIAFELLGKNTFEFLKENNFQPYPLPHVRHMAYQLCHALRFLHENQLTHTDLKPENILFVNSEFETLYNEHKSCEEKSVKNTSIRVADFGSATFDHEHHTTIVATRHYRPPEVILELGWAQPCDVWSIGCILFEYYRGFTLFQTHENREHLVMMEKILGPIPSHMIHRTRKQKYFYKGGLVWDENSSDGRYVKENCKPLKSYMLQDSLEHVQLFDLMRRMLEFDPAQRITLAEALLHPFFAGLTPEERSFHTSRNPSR

[26] = molecular target: Focal adhesion kinase 1 (Homo sapiens) (UniProt Q05397); assay: Inhibition of PTK2 (unknown origin) at 1000 nM in the presence of ATP by Kinome scan method relative to control
[27] = molecular target: cAMP-dependent protein kinase catalytic subunit alpha (Homo sapiens) (UniProt P17612); assay: Inhibition of PRKACA (unknown origin) at 100 nM in the presence of ATP by Kinome scan method relative to control
[28] = molecular target: Angiopoietin-1 receptor (Homo sapiens) (UniProt Q02763); assay: Inhibition of TEK (unknown origin) at 100 nM in the presence of ATP by Kinome scan method relative to control
[29] = molecular target: Cyclin-dependent kinase 5/CDK5 activator 1 (Homo sapiens) (UniProt Q00535+Q15078); assay: Inhibition of CDK5/p35 (unknown origin) at 100 nM in the presence of ATP by Kinome scan method relative to control; type: protein-complex assay
[30] = molecular target: Calcium/calmodulin-dependent protein kinase type 1 (Homo sapiens) (UniProt Q14012); assay: Inhibition of CAMK1 (unknown origin) at 1000 nM in the presence of ATP by Kinome scan method relative to control

CN1CCN(C(=O)C(C)(C)c2ccc(C(=O)Nc3cn4cc(-c5ccncc5)ccc4n3)cc2)CC1 [T3-CLK]
inhibition [1]: -1% | inhibition [2]: -1% | inhibition [3]: -9% | inhibition [4]: -1% | inhibition [5]: 7% | inhibition [6]: Active | inhibition [7]: 9% | inhibition [8]: Active | inhibition [9]: -3% | inhibition [10]: -9% | inhibition [11]: 17% | Activity [12]: 13.1% | Activity [13]: 18.4% | inhibition [14]: Dose-Dependent Effect | inhibition [15]: 1% | inhibition [16]: 18% | Activity [17]: 37.7% | Activity [18]: 8.13% | inhibition [19]: 4% | inhibition [20]: 8% | inhibition [21]: -6% | inhibition [22]: 5% | inhibition [23]: Dose-Dependent Effect | inhibition [24]: -5% | inhibition [25]: 38% | inhibition [26]: -7% | inhibition [27]: -2% | inhibition [28]: 0% | inhibition [29]: 2% | inhibition [30]: 5%

Reference: ChEMBL document CHEMBL5696444 (Nat Commun, 2017)
